Reference: ChEMBL document CHEMBL4266032, “Methylated Polycyclic Polyprenylated Acylphloroglucinol Derivatives from Hypericum ascyron” (2018)

System: HepG2
Assay: Hepatoprotective activity in human HepG2 cells assessed as inhibition of paracetamol-induced reduction in cell viability at 10 uM pretreated for 1 hr followed by paracetamol addition after 24 hrs by MTT assay relative to control
Format: functional
Conditions: not given
Method in brief: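 HepG2 cells injured with paracetamol; test agents at 10 μM; viability read by MTT and given as % of normal, with protection expressed as % inhibition relative to the paracetamol-only control. Bicyclol at 10 μM served as positive control. Means ± SD, n = 3 (n = 6 for normal and control groups).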

Q: How did the inhibition at 10 µM turn out when CC(C)=CCC[C@]1(C)[C@@H](CC=C(C)C)C[C@]2(C)C(=O)C3=C(O[C@H](C(C)(C)O)[C@H]3O)[C@@]1(C(=O)c1ccccc1)C2=O was run?
A: The inhibition at 10 µM was 68.1%.

Q: CC(C)=CCC[C@]1(C)[C@@H](CC=C(C)C)C[C@]2(C)C(=O)C3=C(O[C@@H](C(C)(C)O)[C@H]3O)[C@@]1(C(=O)c1ccccc1)C2=O was tested. Which inhibition at 10 µM did it give?
A: The inhibition at 10 µM was 71.4%.

Q: Which inhibition at 10 µM does the source give for CC(C)=CC[C@H]1C[C@]2(C)C(=O)C(C(=O)c3ccccc3)=C3O[C@H](C(C)(C)O)CC[C@@]1(C)[C@]3(CC=C(C)C)C2=O here?
A: Its inhibition at 10 µM is 42.9%.

Q: For CC(C)=CCC[C@]1(C)[C@@H](CC=C(C)C)C[C@@]2(C)C(=O)[C@]1(C(=O)c1ccccc1)C(=O)C1=C2O[C@H](C(C)(C)O)[C@@H]1O, which inhibition at 10 µM is on record?
A: The inhibition at 10 µM was 30.8%.

Q: CC(C)=CCC1=C2O[C@H](C(C)(C)O)CC[C@]3(C)[C@@H](CC=C(C)C)C[C@](C)(C1=O)C(=O)[C@]23C(=O)c1ccccc1 was tested. Which inhibition at 10 µM did it give?
A: Its inhibition at 10 µM is 37.2%.

Q: How did the inhibition at 10 µM turn out when COC(=O)c1cc(OC)c2c(c1-c1c(CO)cc(OC)c3c1OCO3)OCO2 [BICYCLOL] was run?
A: The inhibition at 10 µM was 52.6%.

System: SK-N-SH
Assay: Neuroprotective activity against glutamate-induced toxicity in human SK-N-SH cells assessed as cell viability at 10 uM pretreated for 4 hrs followed by glutamate challenge measured after 4 hrs by MTT assay (reference value: 67.7 +/- 1.1%)
Format: functional
Conditions: read-out: Activity

Q: Which viability at 10 µM does the source give for CC(C)=CCC[C@]1(C)[C@@H](CC=C(C)C)C[C@]2(C)C(=O)C3=C(O[C@H](C(C)(C)O)[C@H]3O)[C@@]1(C(=O)c1ccccc1)C2=O here?
A: The viability at 10 µM was 78.2%.

Q: Which viability at 10 µM does the source give for CC(C)=CCC[C@]1(C)[C@@H](CC=C(C)C)C[C@]2(C)C(=O)C3=C(O[C@H](C(C)(C)O)[C@@H]3O)[C@@]1(C(=O)c1ccccc1)C2=O here?
A: The viability at 10 µM was 72.2%.

Q: How did the viability at 10 µM turn out when CC(C)=CCC[C@]1(C)[C@@H](CC=C(C)C)C[C@@]2(C)C(=O)[C@]1(C(=O)c1ccccc1)C(=O)C1=C2O[C@@H](C(C)(C)O)C1 was run?
A: The viability at 10 µM was 82.9%.

Q: CC(C)=CCC[C@]1(C)[C@@H](CC=C(C)C)C[C@]2(C)C(=O)C3=C(O[C@@H](C(C)(C)O)C3)[C@@]1(C(=O)c1ccccc1)C2=O was tested. Which viability at 10 µM did it give?
A: Its viability at 10 µM is 71.8%.

Q: Oc1ccc(/C=C/c2cc(O)cc(O)c2)cc1 [RESVERATROL] was tested. Which viability at 10 µM did it give?
A: The viability at 10 µM was 82.5%.
